Experimental data published in ChEMBL document CHEMBL1649330, “Multicenter study for defining the breakpoint for rifampin resistance in Neisseria meningitidis by rpoB sequencing” (2010).
≈ marks a conversion by molar mass, not a printed value.

How the values were obtained:
Format in all cases: functional
Neisseria meningitidis [1] = assay: Antimicrobial activity against Neisseria meningitidis expressing wild type rpoB9 allele by Etest
How it was run: (§1)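 Rifampin MIC by Etest on meningococcal isolates from participating national laboratories, with rpoB sequenced for each isolate. Values are geometric means of MICs over all isolates carrying a given allele that lacks alterations at S548, H552 and S557 and lacks D542V. Only alleles represented by at least five isolates were reported.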

Neisseria meningitidis [2] = assay: Antimicrobial activity against Neisseria meningitidis harboring rpoB10 H552R mutant allele by Etest
How it was run: (§2)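 Rifampin MIC by Etest on meningococcal clinical isolates collected by the participating national laboratories, with MIC read in mg/liter. The rpoB gene of each isolate was sequenced and assigned to an allele. Isolates were serogrouped by agglutination with serogroup-specific antisera.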

Neisseria meningitidis [3] = assay: Antimicrobial activity against Neisseria meningitidis harboring rpoB44 H552Y mutant allele by Etest; how it was run: as §2
Neisseria meningitidis [4] = assay: Antimicrobial activity against Neisseria meningitidis harboring rpoB32 H552Y mutant allele by Etest; how it was run: as §2
Neisseria meningitidis [5] = assay: Antimicrobial activity against Neisseria meningitidis harboring rpoB50 S557F mutant allele by Etest; how it was run: as §2
Neisseria meningitidis [6] = assay: Antimicrobial activity against Neisseria meningitidis harboring rpoB17 H552Y mutant allele by Etest; how it was run: as §2
Neisseria meningitidis [7] = assay: Antimicrobial activity against Neisseria meningitidis harboring rpoB26 D542N and S557F mutant allele by Etest; how it was run: as §2
Neisseria meningitidis [8] = assay: Antimicrobial activity against Neisseria meningitidis expressing wild type rpoB31 allele by Etest; how it was run: as §1
Neisseria meningitidis [9] = assay: Antimicrobial activity against Neisseria meningitidis expressing wild type rpoB34 allele by Etest; how it was run: as §1
Neisseria meningitidis [10] = assay: Antimicrobial activity against Neisseria meningitidis harboring rpoB23 S548F mutant allele by Etest; how it was run: as §2
Neisseria meningitidis [11] = assay: Antimicrobial activity against Neisseria meningitidis expressing wild type rpoB28 allele by Etest; how it was run: as §1
Neisseria meningitidis [12] = assay: Antimicrobial activity against Neisseria meningitidis expressing wild type rpoB18 allele by Etest; how it was run: as §1
Neisseria meningitidis [13] = assay: Antimicrobial activity against Neisseria meningitidis expressing wild type rpoB40 allele by Etest; how it was run: as §1
Neisseria meningitidis [14] = assay: Antimicrobial activity against Neisseria meningitidis expressing wild type rpoB2 allele by Etest; how it was run: as §1
Neisseria meningitidis [15] = assay: Antimicrobial activity against Neisseria meningitidis harboring rpoB51 H552Y mutant allele by Etest; how it was run: as §2
Neisseria meningitidis [16] = assay: Antimicrobial activity against Neisseria meningitidis harboring rpoB12 H552L mutant allele by Etest; how it was run: as §2
Neisseria meningitidis [17] = assay: Antimicrobial activity against Neisseria meningitidis harboring rpoB15 H552N mutant allele by Etest; how it was run: as §2
Neisseria meningitidis [18] = assay: Antimicrobial activity against Neisseria meningitidis harboring rpoB37 G560S mutant allele by Etest; how it was run: as §2
Neisseria meningitidis [19] = assay: Antimicrobial activity against Neisseria meningitidis harboring rpoB14 S548F mutant allele by Etest; how it was run: as §2
Neisseria meningitidis [20] = assay: Antimicrobial activity against Neisseria meningitidis harboring rpoB39 D542V mutant allele by Etest; how it was run: as §2
Neisseria meningitidis [21] = assay: Antimicrobial activity against Neisseria meningitidis harboring rpoB45 D542V mutant allele by Etest; how it was run: as §2
Neisseria meningitidis [22] = assay: Antimicrobial activity against Neisseria meningitidis expressing wild type rpoB27 allele by Etest; how it was run: as §1
Neisseria meningitidis [23] = assay: Antimicrobial activity against Neisseria meningitidis harboring rpoB46 H552N mutant allele by Etest; how it was run: as §2
Neisseria meningitidis [24] = assay: Antimicrobial activity against Neisseria meningitidis harboring rpoB36 H552N mutant allele by Etest; how it was run: as §2
Neisseria meningitidis [25] = assay: Antimicrobial activity against Neisseria meningitidis expressing wild type rpoB1 allele by Etest; how it was run: as §1
Neisseria meningitidis [26] = assay: Antimicrobial activity against Neisseria meningitidis harboring rpoB16 H552Y mutant allele by Etest; how it was run: as §2
Neisseria meningitidis [27] = assay: Antimicrobial activity against Neisseria meningitidis expressing wild type rpoB4 allele by Etest; how it was run: as §1
Neisseria meningitidis [28] = assay: Antimicrobial activity against Neisseria meningitidis harboring rpoB19 S557F mutant allele by Etest; how it was run: as §2
Neisseria meningitidis [29] = assay: Antimicrobial activity against Neisseria meningitidis harboring rpoB11 H552N mutant allele by Etest; how it was run: as §2
Neisseria meningitidis [30] = assay: Antimicrobial activity against Neisseria meningitidis harboring rpoB20 H552Y mutant allele by Etest; how it was run: as §2
Neisseria meningitidis [31] = assay: Antimicrobial activity against Neisseria meningitidis harboring rpoB57 D542N mutant allele by Etest; how it was run: as §2
Neisseria meningitidis [32] = assay: Antimicrobial activity against Neisseria meningitidis harboring rpoB13 H552Y mutant allele by Etest; how it was run: as §2
Neisseria meningitidis [33] = assay: Antimicrobial activity against Neisseria meningitidis expressing wild type rpoB5 allele by Etest; how it was run: as §1
Neisseria meningitidis [34] = assay: Antimicrobial activity against Neisseria meningitidis harboring rpoB53 G560S mutant allele by Etest; how it was run: as §2

With CO[C@H]1/C=C/O[C@@]2(C)Oc3c(C)c(O)c4c(O)c(c(/C=N/N5CCN(C)CC5)c(O)c4c3C2=O)NC(=O)/C(C)=C\C=C\[C@H](C)[C@H](O)[C@@H](C)[C@@H](O)[C@@H](C)[C@H](OC(C)=O)[C@@H]1C [RIFAMPIN] the MIC (Neisseria meningitidis [1]) was 0.065 µg/mL (≈ 0.079 µM), the MIC (Neisseria meningitidis [2]) was over 32 µg/mL and the MIC (Neisseria meningitidis [3]) was 256 µg/mL (≈ 311 µM). The MIC (Neisseria meningitidis [4]) was over 32 µg/mL, the MIC (Neisseria meningitidis [5]) was over 32 µg/mL and the MIC (Neisseria meningitidis [6]) was over 32 µg/mL. For the same molecule, the MIC (Neisseria meningitidis [7]) was over 32 µg/mL, the MIC (Neisseria meningitidis [8]) was 0.015 µg/mL (≈ 0.0182 µM) and the MIC (Neisseria meningitidis [9]) was 0.029 µg/mL (≈ 0.0352 µM). The MIC (Neisseria meningitidis [10]) was over 32 µg/mL, the MIC (Neisseria meningitidis [11]) was 0.025 µg/mL (≈ 0.0304 µM) and the MIC (Neisseria meningitidis [12]) was 0.024 µg/mL (≈ 0.0292 µM). It also gave an MIC (Neisseria meningitidis [13]) of 0.034 µg/mL (≈ 0.0413 µM), an MIC (Neisseria meningitidis [14]) of 0.057 µg/mL (≈ 0.0693 µM) and an MIC (Neisseria meningitidis [15]) of over 32 µg/mL. For the same molecule, the MIC (Neisseria meningitidis [16]) was over 32 µg/mL, the MIC (Neisseria meningitidis [17]) was over 32 µg/mL and the MIC (Neisseria meningitidis [18]) was 8 µg/mL (≈ 9.72 µM). For the same molecule, the MIC (Neisseria meningitidis [19]) was over 32 µg/mL, the MIC (Neisseria meningitidis [20]) was over 32 µg/mL and the MIC (Neisseria meningitidis [21]) was 256 µg/mL (≈ 311 µM). For the same molecule, the MIC (Neisseria meningitidis [22]) was 0.15 µg/mL (≈ 0.182 µM), the MIC (Neisseria meningitidis [23]) was 256 µg/mL (≈ 311 µM) and the MIC (Neisseria meningitidis [24]) was 8 µg/mL (≈ 9.72 µM). It also gave an MIC (Neisseria meningitidis [25]) of 0.225 µg/mL (≈ 0.273 µM), an MIC (Neisseria meningitidis [26]) of over 32 µg/mL and an MIC (Neisseria meningitidis [27]) of 0.089 µg/mL (≈ 0.108 µM). For the same molecule, the MIC (Neisseria meningitidis [28]) was over 32 µg/mL, the MIC (Neisseria meningitidis [29]) was over 32 µg/mL and the MIC (Neisseria meningitidis [30]) was over 32 µg/mL. The MIC (Neisseria meningitidis [31]) was 0.125 µg/mL (≈ 0.152 µM), the MIC (Neisseria meningitidis [32]) was over 32 µg/mL and the MIC (Neisseria meningitidis [33]) was 0.061 µg/mL (≈ 0.0741 µM). For the same molecule, the MIC (Neisseria meningitidis [34]) was 0.125 µg/mL (≈ 0.152 µM).
